Measured values from different studies.
Protocols differ between the studies behind these lines.

SMILES	tested on	test	system	setting	measurement	result
COc1cccc(-c2n[nH]c(SCc3ccccn3)n2)c1OC	–	–	female Sprague-Dawley rat, plasma	intravenous, 1 mg/kg, 10 min, single dose	concentration	2680 ng/mL
C=CC1(C)CC(OC(=O)CSc2nc3ccccc3s2)C2(C)C(C)CCC3(CCC(=O)C32)C(C)C1O (stereo not drawn)	K562	cell growth or viability	–	–	IC50	38.2 µM
Cc1noc(C)c1Cn1cc(N2C(=O)CN(Cc3cccc(O)c3)C2=O)cn1	–	–	male Sprague-Dawley rat, plasma	oral, 100 mg/kg, 1 h	concentration	30.5 ng/mL
Cc1nnc(SCC(=O)Nc2ccc(Br)cc2)nc1O	K562	cell growth or viability	–	–	IC50	> 200 µM
COc1ccc2c(=O)n(C)c(-c3ccccc3)nc2c1	–	–	male Sprague-Dawley rat, lung	oral, 30 mg/kg, 2 h	concentration	2.13 ng/mL
CCOC(=O)[C@@]12C[C@@H]1[C@@H](n1ccc3c(NC)nc(C#Cc4ccc(Cl)s4)nc31)[C@H](O)[C@@H]2O	–	–	male Sprague-Dawley rat, plasma	oral, 1 mg/kg, 15 min	concentration	5.75 ng/mL
C[C@@H]1Cn2ncc(-c3ccc(C(=O)N4CCCc5ccccc54)cc3)c2CN1C(=O)[C@H](C)c1ccccc1	Broad substrate specificity ATP-binding cassette transporter ABCG2 (ABCG2, Homo sapiens, UniProt Q9UNQ0)	–	dog, MDCK-MDR1	–	Papp B→A	13.4 ×10⁻⁶ cm/s
CN1CCN=C1c1ccc(NC(=O)c2ccc(C(=O)Nc3ccc(C4=NCCN4C)cc3)cc2)cc1	K562	cell growth or viability	–	–	IC50	171 µM
CCc1cc(-c2noc(-c3cc(OC)nc(C4CCCC4)c3)n2)cc(C)c1OC[C@@H](O)CO	–	–	Wistar rat, plasma	oral, 0.3 mg/kg, 3 h, single dose	concentration	16.7 ng/mL
